Assay results reported in ChEMBL document CHEMBL3588840, “An Isoflavone from Leiophyllum buxifolium and Its Antiproliferative Effect” (J Nat Prod, 2015).

Columns and labels:
MDA-MB-231 = assay: Antiproliferative activity against human MDA-MB-231 cells assessed as inhibition of cell proliferation incubated for 72 hrs by SRB assay; type: functional, cell-based; settings: MDA-MB-231, 72 h
In short: (§1)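 Seeded at 1 × 10^4 cells/well (MCF-7: EMEM + 10% FBS; MDA-MB-231: EMEM + 10% NuSerum; NIH3T3: DMEM + 5% NuSerum + 1% antibiotics). Exposed to 1.25–40 μM final (DMSO stock diluted in water) for 72 h at 37 °C, 5% CO2. Day-0 plate used. Fixed with TCA (10% final, 4 °C, 1 h), stained with 0.4% SRB, dye dissolved in 10 mM Tris. IC50 derived. Podophyllotoxin and 0.5% DMSO as controls.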

MCF7 = assay: Antiproliferative activity against human MCF7 cells assessed as inhibition of cell proliferation incubated for 72 hrs by SRB assay; type: functional, cell-based; settings: MCF7, 72 h; in short: as §1
Artemia salina = assay: Cytotoxicity against Artemia salina assessed as induction of shrimp mortality incubated for 24 hrs; type: functional; settings: for LC50: read-out: LD50 (the source's name)
[1] = Antiproliferative activity against mouse NIH/3T3 cells assessed as inhibition of cell proliferation incubated for 72 hrs by SRB assay; type: cell-based; settings: NIH3T3, 72 h; in short: as §1

Structure (SMILES) | IC50 (MDA-MB-231) | IC50 (MCF7) | Activity (Artemia salina) | LC50 (Artemia salina) | IC50 [1]
COc1c(C)c(O)c2c(=O)c(-c3ccc(O)cc3)coc2c1C | 7 µM | > 40 µM | Dose-dependent effect | 20.2 µM | > 40 µM
COc1cc([C@@H]2c3cc4c(cc3[C@H](O)[C@H]3COC(=O)[C@H]23)OCO4)cc(OC)c1OC [PODOFILOX] | 0.079 µM | – | – | – | 0.084 µM
COc1c(C)c(O)c2c(=O)cc(-c3ccc(O)cc3)oc2c1C [SIDEROXYLIN] | 36.9 µM | 14.7 µM | Dose-dependent effect | 80.1 µM | > 40 µM
